Compound activity as filed in PubChem.
Only some compounds are listed: those with a hit (about 1.1% of all), similar ones and a draw of the others.
thrombin 1536: human alpha-thrombin inhibitors, primary screen, counter-screen for coagulation protease inhibitor project, biochemical, 1536-well, fluorogenic AMC substrate | inhibition, % at 5 µM | Boc-VPR-AMC fluorogenic substrate cleavage | Prothrombin (Homo sapiens), P00734 | 220,000 compounds, 0.26% hits;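 active = inhibition at or above 40%; inactive = inhibition below 40%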;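 note: 0% = enzyme with no compound and 100% = wells without enzyme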
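System: Human alpha-thrombin protein | Medium: pH 7.5 Tris (50 mM) with NaCl 150 mM, Tween 20 0.05% | Times: Enzyme reaction carried out at room temperature | Detection: AMC fluorescence, 355/460 nm | Evaluation: Percent inhibition scaled between no-compound controls and no-enzyme blanks | Benchmarks: Enzyme without compound as high, wells lacking enzyme as low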
FXIa inh 1536: human FXIa protease inhibitors, primary screen, biochemical, 1536-well. Coagulation factor XI (Homo sapiens), P03951. purified FXIa, Boc-Glu-Ala-Arg-AMC fluorogenic substrate. inhibition, % at 5 µM. 220,000 compounds, 0.14% hits. AID 798, 2007;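 active = inhibition of at least 40%; inactive = inhibition below 40%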;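 note: fluorescence of freed AMC excited at 355 nm; 0% = enzyme without compound and 100% = no enzyme blank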
FXIIa inh 1536: human FXIIa protease inhibitors, primary screen, biochemical, 1536-well. inhibition, % at 5 µM. 220,000 compounds, 0.3% hits. purified FXIIa, Boc-QGR-AMC fluorogenic substrate, 2 h; in the data active = inhibition above about 40%;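 note: 0% = enzyme with no compound and 100% = blank without enzyme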
Target sequence (P00748 20-372 limits assumed): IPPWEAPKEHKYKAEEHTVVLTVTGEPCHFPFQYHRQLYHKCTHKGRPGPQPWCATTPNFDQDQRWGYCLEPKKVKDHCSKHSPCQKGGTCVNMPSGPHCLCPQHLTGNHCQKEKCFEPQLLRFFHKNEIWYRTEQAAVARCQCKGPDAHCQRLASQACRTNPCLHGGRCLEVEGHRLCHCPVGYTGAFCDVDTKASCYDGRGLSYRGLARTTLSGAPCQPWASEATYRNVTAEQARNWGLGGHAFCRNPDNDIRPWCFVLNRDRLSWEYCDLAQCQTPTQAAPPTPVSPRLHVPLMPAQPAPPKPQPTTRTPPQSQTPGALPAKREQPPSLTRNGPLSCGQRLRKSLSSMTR
Target sequence (P00748 373-615 limits assumed): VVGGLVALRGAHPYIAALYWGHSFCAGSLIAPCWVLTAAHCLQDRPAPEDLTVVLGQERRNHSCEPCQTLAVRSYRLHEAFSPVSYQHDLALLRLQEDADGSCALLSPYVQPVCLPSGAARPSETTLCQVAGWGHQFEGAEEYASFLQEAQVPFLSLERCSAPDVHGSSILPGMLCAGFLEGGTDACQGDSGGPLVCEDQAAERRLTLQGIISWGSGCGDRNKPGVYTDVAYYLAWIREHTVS
TbHK1 inh: Trypanosoma brucei hexokinase 1 inhibitors, primary screen, biochemical, G6PDH-coupled NADH absorbance, MLSCN library; 220,000 compounds, 0.11% hits; AID 1430, 2008; recombinant TbHK1, G6PDH-coupled NADH A340; inhibition, % at 10 µM;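 active = inhibition of 50% or more in the single-dose primary screen; inactive = inhibition below 50%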
hK5 inh: human KLK5 protease inhibitors, primary screen, biochemical, 1536-well. recombinant hK5, fluorogenic AMC substrate cleavage. 210,000 compounds, 0.59% hits. inhibition, % at 5 µM;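 active = inhibition of 40% or more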;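 note: 0% = enzyme controls without compound and 100% = no-enzyme blanks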
G6PDH ctr: Leuconostoc G6PDH inhibition, confirmation, counter-screen for TbHK1 inhibitor project, biochemical, DPI cherry-picked compounds, single concentration | shares compounds with TbHK1 inh | purified G6PDH, NADH absorbance, 1 h | inhibition, % at 10 µM | 210 compounds, 7% hits;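 active = at least 50% inhibition in the glucose-6-phosphate dehydrogenase coupled counterscreen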
TbHK1 rescreen: TbHK1 inhibitor retest, confirmation, biochemical, DPI cherry-picked primary actives | shares compounds with TbHK1 inh | recombinant TbHK1, G6PDH-coupled NADH A340 absorbance | inhibition, % at 10 µM | 210 compounds, 10% hits | AID 2560, 2010;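 active = inhibition of at least 50% in both of the two screening runs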;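 note: 0% and 100% set by the maximum and minimum signal control wells on each plate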
The depositor's hits bear a star; · = not tested or not shown.

SMILES	thrombin 1536	FXIa inh 1536	FXIIa inh 1536	TbHK1 inh	hK5 inh	G6PDH ctr	TbHK1 rescreen
c1ccc(-c2cnc(-c3ccccc3)nc2)cc1	-8	6	7	59*	-14	-32	-23
O=C1CSC(c2ccccn2)N1c1ccccc1 (centres undefined)	1	5	6	61*	-1	0	2
COc1cccc(NC(=S)NCCC(c2ccccc2)c2ccccc2)c1	41*	-15	0	4	-20	·	·
CN(C)c1ccc(CNc2nc(-c3ccccc3)nn2S(C)(=O)=O)cc1	-7	-8	3	2	-12	·	·
O=C(Nc1c[nH]c(=O)[nH]c1=O)c1ccc2c(c1)C(=O)N(c1cccc([N+](=O)[O-])c1)C2=O	2	3	8	56*	-6	84*	70*
FC(F)(F)c1ccc(CN2C[C@@H]3C(c4ccc(Cl)nc4)C4(c5ccccc5)CC3(C4)[C@H]2c2ccccc2)cc1 (some centres undefined)	-8	-3	2	-5	-3	·	·
COc1cccc(Cn2c(NCc3ccco3)nc3c2c(=O)n(C)c(=O)n3C)c1	0	12	44*	6	3	·	·
CCc1cccc(CC)c1NC(=O)COC(=O)c1cccc(-c2ccc(OC(C)=O)cc2)c1	-10	-15	-7	2	-3	·	·
COc1ccc(CNc2nc(-c3ccccc3)nn2C(=O)c2cccs2)cc1	-8	-2	4	-10	-3	·	·
FC(F)C(F)(F)C(F)(F)C(F)(F)c1cc(-c2ccccc2)n[nH]1	1	50*	50*	3	-11	·	·
CCn1ccnc1[C@@H]1C[C@H]2CN(c3ccccc3OC)C(=O)[C@]23CCCN13	-2	-1	-1	-11	·	·	·
Fc1cccc(NC(=S)NCc2ccccn2)c1	-2	-6	7	52*	-20	4	1
Cc1cc(C(=O)NNS(=O)(=O)c2ccc(C(C)(C)C)cc2)nn1C(C)(C)C	-5	5	3	52*	6	-6	4
O=C(NC1CC2CCCC(C1)N2C(=O)NC1CCCCC1)c1ccc(F)cc1 (centres undefined)	-8	-2	19	65*	-10	-8	-3
Cn1c(SCC(=O)N/N=C/c2ccccn2)nnc1-c1ccccc1	-6	0	4	0	-4	·	·
CC(=O)Nc1c(C(=O)O)[nH]c2ccccc12	4	7	18	-4	72*	·	·
O=C1CN(C(=O)CNCc2ccccc2)c2ccccc2N1	-5	2	8	-10	1	·	·
CC(=O)N/C(=C\c1ccccc1)C(=O)OCC(=O)NC(C)C12CC3CC(CC(C3)C1)C2 (centres undefined)	-1	3	11	-10	-7	·	·
CN(Cc1cccnc1)C(=O)CNC(=O)c1ccc(Cl)cc1Cl	-8	15	10	0	25	·	·
Cc1cc(O)c(C(C)C)cc1NC(=O)Nc1cccc2ccccc12	-7	3	4	-5	-7	·	·
Cc1ccc(/C=C/C(=O)Nc2cccc(S(=O)(=O)N3CCOCC3)c2)o1	40	-5	7	-34	72*	·	·
Cc1cc(C)n(-c2nnc(C)n2/N=C/c2ccco2)n1	1	9	16	-2	-4	·	·
CC(C)CCNC(=O)CCSCCC(=O)NCCC(C)C	0	3	14	-1	-11	·	·
Clc1ccc(OCc2nc(-c3ccccn3)no2)c(Br)c1	5	8	23	1	0	·	·
CC(C)n1c2ccccc2c2nnc(SCC(=O)Nc3ccccc3C(=O)O)nc21	0	-5	3	-17	-12	·	·
SMILES	thrombin 1536	FXIa inh 1536	FXIIa inh 1536	TbHK1 inh	hK5 inh	G6PDH ctr	TbHK1 rescreen
O=C1CSC(=S)N1/N=C/c1ccc(O)c(O)c1O	-4	6	10	50*	-33	-49	35
COc1cc(C(=O)O)ccc1OCc1c(C)noc1C	-5	-6	6	-8	-2	·	·
COc1ccc(NC(=O)C2CC(=O)N(c3cccc(C)c3C)C2)cc1 (centres undefined)	6	11	20	56*	3	-6	-1
CC(C)(C)C(=O)COC(=O)c1cc(-c2cccnc2)nc2ccccc12	0	2	5	-9	0	·	·
Cc1cnc([N+](=O)[O-])n1CCOC(=O)NC(=O)c1cccc(F)c1	-7	-2	3	-13	-5	·	·
CC(C)c1[nH]nc2c1C(c1cccnc1)C(C#N)=C(N)O2 (centres undefined)	0	5	12	52*	-14	-11	4
CN1C=CC2=C(C#N)C(N)C(C#N)(C#N)[C@H](c3ccccc3)[C@H]2C1 (some centres undefined)	3	8	16	0	-14	·	·
CCCCCCCCCCCNC(=O)c1ccoc1C	3	14	20	55*	-7	-31	86*
Cc1ccccc1C(=O)/C(C#N)=N/Nc1c(C)n(C)n(-c2ccccc2)c1=O	4	5	9	53*	-47	-81	-62
COc1ccc2nc(SCCC(=O)O)cc(C)c2c1	-5	-3	-2	-7	-1	·	·
CCOC(=O)c1cc2sccc2n1CC(=O)O	6	4	16	1	17	·	·
CSc1cccc(NC(=O)C2CCCN2S(=O)(=O)c2ccc(Br)s2)c1 (centres undefined)	3	-1	8	54*	0	21	14
Cc1ccc(NC(=S)Nc2cccnc2)c(S(=O)(=O)N2CCCCC2)c1	-3	13	7	2	7	·	·
O=C(O)C(Cc1ccccc1)N1C(=O)/C(=C/C=C/c2ccco2)SC1=S (centres undefined)	-1	-6	7	51*	-22	-71	40
CC(=O)Nc1ccc(NC(=O)C2CC(=O)N(c3cccc(C)c3C)C2)cc1 (centres undefined)	-2	1	11	51*	-9	-7	-1
Cc1nc(S(=O)(=O)N2CCOCC2)c(C#N)c(C)c1Cl	-3	-1	14	55*	-10	-8	-5
